Compound activity as filed in PubChem BioAssay.
Hits are enriched below; roughly 4.9% of the tested compounds scored in any of these assays.
CHT PAM: human CHT allosteric activation | 310,000 tested, 0.49% active | Q9GZV3 | B-score at 10 µM | CHT-expressing cells, membrane potential dye, choline EC20; stronger effect = higher value; LV-AA mutant CHT in HEK293 cells;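 active = initial fluorescence not abnormally high and integrated response B-score, plate-corrected, over 3 SD above library mean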
CHT inh: human CHT choline transport inhibition; AID 488975; 310,000 tested, 0.86% active; B-score at 10 µM; CHT-expressing cells, membrane potential dye, choline response; stronger effect = lower value;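 active = B-score over 3 SD under the library average, and starting fluorescence ratio not unusually high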;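 also: choline stimulus applied at its EC90 after an EC20 pre-addition; B-score computed on integrated fluorescence ratio after choline addition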
HSF-1 act: increases HSF-1 driven luciferase reporter signal | NIH3T3-HGL HSF-1 luciferase reporter, MG132, 8 h; 100% = twice DMSO control signal | activation, % at 9 µM | 300,000 tested, 1.7% active;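 active = mean replicate activation of at least 50% with a set share of replicates each reaching 50%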;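 also: 0% = median of the neutral control wells and 100% = twice that signal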
Lipid droplet: modulators of hepatic lipid droplet formation; inhibition, % at 6.5 µM; AID 1656; AML12 mouse hepatocytes, oleate lipid droplets, BODIPY imaging; 240,000 tested, 0.4% active;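 active = lipid droplet intensity inhibited by at least 50%, with more than 500 cells counted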
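Technique: fluorescence imaging, 20x objective, two fields per well / Assay system: AML12 hepatocytes (mouse) / Measure: % inhibition of lipid droplet signal / Doses: 6.5 µM single-point dosing / Incubation: overnight exposure / Reagent: 100 µM oleic acid challenge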
PHOSPHO1 block: blocks human PHOSPHO1 phosphatase activity | Q8TCT1 | recombinant PHOSPHO1, absorbance phosphatase assay | inhibition, % at 13.3 µM | 290,000 tested, 1.1% active; in the data active = inhibition above about 60%
Target sequence (Q8TCT1 whole entry, looked up): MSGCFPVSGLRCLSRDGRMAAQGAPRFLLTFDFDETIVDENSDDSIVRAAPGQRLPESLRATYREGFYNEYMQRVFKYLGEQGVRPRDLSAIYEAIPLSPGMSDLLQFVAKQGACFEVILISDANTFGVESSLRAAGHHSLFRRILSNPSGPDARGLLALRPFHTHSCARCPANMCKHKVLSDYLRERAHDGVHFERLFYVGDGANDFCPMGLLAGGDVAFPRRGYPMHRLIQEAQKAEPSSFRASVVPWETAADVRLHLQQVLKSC
HSF1 inhib: HSF1 inhibition; activity change, negative = inhibition, % at 7.5 µM (by protocol); 300,000 tested, 0.77% active; NIH3T3-HGL HSE-luciferase, MG132-induced, luminescence 8 h; stronger effect = lower value; AID 2098;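 active = more than half of replicate wells show activity change below -50%, luminescence cut by over half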;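 also: luciferase reports HSF-1 transcriptional activity via heat shock element; 0% = median of DMSO wells and -100% = zero luminescence signal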
CHT block conf: human CHT inhibition, confirmatory screen; 2,400 tested, 70% active; shares compounds with CHT inh; AID 493221; CHT activity remaining % of control (stronger effect = lower value), % at 10 µM; CHT-expressing cells, choline membrane potential dye; LV-to-AA substituted CHT, HEK293 cells;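 active = choline transporter activity left, mean of duplicates at 10 µM, below buffer-only control mean minus 3 SD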;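 also: depolarization triggered by choline at its EC90 following an EC20 pre-addition; 0% = hemicholinium-3 full block and 100% = buffer-only control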
HEK293 MPD ctr: CHT inhibitor counter-screen hit in parental HEK293 cells | shares compounds with CHT inh | membrane potential dye, choline response; active = decrease or increase beyond buffer ±3SD | membrane potential ratio readout (active if shifted either direction beyond buffer ±3SD; no single direction) at 10 µM | 2,400 tested, 4% active;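 also: parental cells lack the transporter so any hit is non-specific; ratio is peak minus trough fluorescence over baseline after EC90 choline challenge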
Numbers without * were called inactive.

What do the screens show for `COc1ccc(C2CC(C(F)(F)F)n3ncc(C(=O)Nc4c(C)n(C)n(-c5ccccc5)c4=O)c3N2)cc1` (configuration not stated)?
CHT PAM: inactive; CHT inh: inactive; HSF-1 act: 2; Lipid droplet: -6; PHOSPHO1 block: -54; HSF1 inhib: 2

What do the screens show for `Cc1cnc(SCCc2ccncc2)nc1C`?
CHT PAM: inactive; CHT inh: inactive; HSF-1 act: 8; Lipid droplet: -18; PHOSPHO1 block: 7; HSF1 inhib: -1

How did O=C(CSc1ccc2ccccc2c1)Nc1ccncc1 do in these assays?
CHT PAM: inactive; CHT inh: -6*; HSF-1 act: -27; Lipid droplet: -2; PHOSPHO1 block: 12; HSF1 inhib: -6; CHT block conf: 52%*; HEK293 MPD ctr: inactive

Results for O=[N+]([O-])c1ccc(NNC(=S)Nc2ccc(F)cc2)cc1 ?
CHT PAM: inactive; CHT inh: -6.9*; HSF-1 act: 20; Lipid droplet: -71; PHOSPHO1 block: -38; HSF1 inhib: 0; CHT block conf: inactive; HEK293 MPD ctr: inactive

What do the screens show for `COc1ccccc1CNC(=O)C(=O)NCC1CCCN1S(=O)(=O)c1cccs1` (configuration not stated)?
CHT PAM: inactive; CHT inh: inactive; HSF-1 act: 9; HSF1 inhib: 0

How did O=C(COC(=O)Cc1cccs1)Nc1ccccc1Cl do in these assays?
CHT PAM: inactive; CHT inh: -5.5*; HSF-1 act: -11; Lipid droplet: 5; PHOSPHO1 block: 12; HSF1 inhib: -2; CHT block conf: inactive; HEK293 MPD ctr: inactive

What do the screens show for `CN1CCN(S(=O)(=O)c2cccc(C(=O)NCc3ccccc3Cl)c2)CC1`?
CHT PAM: inactive; CHT inh: inactive; HSF-1 act: -1; Lipid droplet: 0; PHOSPHO1 block: 1; HSF1 inhib: 7

How did Cc1cc(N/N=C/c2ccccc2O)c2ccccc2n1 do in these assays?
CHT PAM: inactive; CHT inh: inactive; HSF-1 act: 38; Lipid droplet: 4; PHOSPHO1 block: 19; HSF1 inhib: 19

How did Cn1c(-c2ccccc2)cnc1NCc1ccccc1 do in these assays?
CHT PAM: inactive; CHT inh: -7.2*; HSF-1 act: 7; Lipid droplet: -3; PHOSPHO1 block: 39; HSF1 inhib: 1; CHT block conf: 46%*; HEK293 MPD ctr: inactive

Results for Cn1c(-c2ccccc2O)cc2ccccc21 ?
CHT PAM: inactive; CHT inh: -8.1*; Lipid droplet: 2; PHOSPHO1 block: -2; CHT block conf: 51%*; HEK293 MPD ctr: inactive

What do the screens show for `COc1ccccc1C(=O)Nc1nc2ccc(S(C)(=O)=O)cc2s1`?
CHT PAM: inactive; CHT inh: inactive; HSF-1 act: 14; Lipid droplet: -38; PHOSPHO1 block: -17; HSF1 inhib: 9

How did CS(=O)(=O)c1ccc(N)c(SSc2cc(S(C)(=O)=O)ccc2N)c1 do in these assays?
CHT PAM: inactive; CHT inh: inactive; HSF-1 act: 4; HSF1 inhib: -2

How did Cn1c(=O)c(C#N)c(-c2ccc(F)cc2)c2cc(C(=O)c3cc(Cl)cc(Cl)c3O)cnc21 do in these assays?
CHT PAM: inactive; CHT inh: -8.2*; HSF-1 act: -3; Lipid droplet: -43; PHOSPHO1 block: 41; HSF1 inhib: -3; CHT block conf: 53%*; HEK293 MPD ctr: inactive

Results for NC1=NC[C@H](Cc2ccccc2)N1CCc1cccc(F)c1 ?
CHT PAM: inactive; CHT inh: inactive; HSF-1 act: -18; Lipid droplet: 4; PHOSPHO1 block: 39; HSF1 inhib: -9

Results for CCOC(=O)C(NC(=O)CC)(Nc1nc2c(s1)CCCC2)C(F)(F)F (configuration not stated) ?
CHT PAM: inactive; CHT inh: inactive; HSF-1 act: 2; Lipid droplet: -7; PHOSPHO1 block: -8; HSF1 inhib: -7

What do the screens show for `COc1ccc2[nH]c(=O)c(CN(Cc3ccccc3)C(=S)NCC3CCCO3)cc2c1` (configuration not stated)?
CHT PAM: inactive; CHT inh: inactive; HSF-1 act: 10; Lipid droplet: 13; PHOSPHO1 block: 40; HSF1 inhib: 6

What do the screens show for `O=C(Nc1ccccc1Cl)c1ccc(S(=O)(=O)NCC2CCCO2)cc1` (configuration not stated)?
CHT PAM: inactive; CHT inh: -6.4*; HSF-1 act: 8; Lipid droplet: -12; PHOSPHO1 block: 11; HSF1 inhib: -8; CHT block conf: 31%*; HEK293 MPD ctr: inactive

What do the screens show for `O=C(CCc1ccccc1)c1c(O)cc(O)cc1O`?
CHT PAM: inactive; CHT inh: -7.9*; HSF-1 act: -9; Lipid droplet: 39; PHOSPHO1 block: 40; HSF1 inhib: -3; CHT block conf: 40%*; HEK293 MPD ctr: inactive

How did CCOC(=O)N1CCC(NC(=O)CSCc2cnn(-c3ccccc3)c2-n2cccc2)CC1 do in these assays?
CHT PAM: inactive; CHT inh: -7.3*; HSF-1 act: 37; PHOSPHO1 block: 26; HSF1 inhib: 13; CHT block conf: inactive; HEK293 MPD ctr: inactive

Results for Cc1ccc(OCC(O)Cn2c(=N)n(Cc3ccccc3)c3ccccc32)cc1 (configuration not stated) ?
CHT PAM: inactive; CHT inh: -9*; HSF-1 act: -48; Lipid droplet: -9; PHOSPHO1 block: 6; HSF1 inhib: -35; CHT block conf: 51%*; HEK293 MPD ctr: inactive

Results for Cc1ccc(S(=O)(=O)N(C)c2ccc(OC(C)C(=O)N3CCCC3)cc2)cc1C (configuration not stated) ?
CHT PAM: inactive; CHT inh: inactive; HSF-1 act: 11; HSF1 inhib: 5

How did Cc1cccc(-n2ncc3c2CCCC3NC(=O)C2=CC(=O)CC(C)(C)O2)c1C (configuration not stated) do in these assays?
CHT PAM: inactive; CHT inh: inactive; HSF-1 act: 4; Lipid droplet: -2; PHOSPHO1 block: 11; HSF1 inhib: 1
